For orientation: MIC means the least concentration at which growth counts as inhibited. Read a low MIC as inhibition by little substance.

Eight compounds from ChEMBL document CHEMBL1136894, “New antituberculotics originated from salicylanilides with promising in vitro activity against atypical mycobacterial strains” (Bioorg Med Chem, 2009) can be followed below.

Series [1] deals with Mycobacterium kansasii. Put plainly: Antimycobacterial activity against Mycobacterium kansasii isolate 6509/96 after 21 days. Format: functional. Particulars: isolate 6509/96, 504 h. Put shortly:
(§1)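 Compounds were added as DMSO solutions to Sula semisynthetic medium at 250, 125, 62, 32, 16, 8, 4, 2 and 1 µmol/L. Two M. kansasii strains were used: CNCTC My 235/80 and clinical isolate 6509/96, each with strain dilution 10^-4. Incubation was at 37 °C, and MIC was read at 7, 14 and 21 days.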

For series [2], the system named is Mycobacterium kansasii. The experiment in a line: Antimycobacterial activity against Mycobacterium kansasii isolate 6509/96 after 7 days. The settings on record: isolate 6509/96, 168 h. The class given is functional. An outline of the steps: as §1
The subject of series [3] is Mycobacterium avium. The experiment in a line: Antimycobacterial activity against Mycobacterium avium CNCTC My 330/88 after 14 days. The class given is functional. The settings on record: CNCTC My 330/88, 336 h. An outline of the steps:
(§2)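 Broth dilution in Sula semisynthetic medium, compounds added as DMSO solutions at 250, 125, 62, 32, 16, 8, 4, 2 and 1. Strains came from the Czech National Collection of Type Cultures; the M. tuberculosis inoculum was diluted 10^-3. Cultures were incubated at 37 °C, and MIC was read after 7, 14 and 21 days.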

A short description of series [4]: Lipophilicity, log K by HPLC. Format: physicochemical. An outline of the steps:
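Capacity factors k were measured by RP-HPLC and log k was calculated from them.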

For series [5], the system named is Mycobacterium tuberculosis. Put plainly: Antimycobacterial activity against Mycobacterium tuberculosis CNCTC My 331/88 after 21 days. The class given is functional. Particulars: CNCTC My 331/88, 504 h. An outline of the steps:
as §2

Series [6] has as its system Mycobacterium kansasii. The experiment in a line: Antimycobacterial activity against Mycobacterium kansasii CNCTC My 235/80 after 7 days. Format: functional. The settings on record: CNCTC My 235/80, 168 h. An outline of the steps: as §1
In series [7] the test system is Mycobacterium avium. Put plainly: Antimycobacterial activity against Mycobacterium avium CNCTC My 330/88 after 21 days. Format: functional. Particulars: CNCTC My 330/88, 504 h. Put shortly: as §2
The subject of series [8] is Mycobacterium kansasii. The experiment in a line: Antimycobacterial activity against Mycobacterium kansasii CNCTC My 235/80 after 21 days. Particulars: CNCTC My 235/80, 504 h. Format: functional. An outline of the steps:
as §1

For series [9], the system named is Mycobacterium tuberculosis. Put plainly: Antimycobacterial activity against Mycobacterium tuberculosis CNCTC My 331/88 after 14 days. The settings on record: CNCTC My 331/88, 336 h. Format: functional. An outline of the steps: as §2
The test system of series [10] is Mycobacterium kansasii. The experiment in a line: Antimycobacterial activity against Mycobacterium kansasii CNCTC My 235/80 after 14 days. The class given is functional. Particulars: CNCTC My 235/80, 336 h. Put shortly:
as §1

In series [11] the test system is Mycobacterium kansasii. The experiment in a line: Antimycobacterial activity against Mycobacterium kansasii isolate 6509/96 after 14 days. The settings on record: isolate 6509/96, 336 h. The class given is functional. Put shortly: as §1

Converted amounts (≈) assume the structure as drawn. Bounds are passed on as bounds.

Take `CC(C)[C@@H](NC(=O)OCc1ccccc1)C(=O)Oc1ccc(Cl)cc1C(=O)Nc1ccc(Cl)cc1`: the MIC in the series with Mycobacterium kansasii [1] worked out at 16 µM (≈ 8.25 µg/mL); in the series on Mycobacterium kansasii [2], 8 µM (≈ 4.12 µg/mL); in the series on Mycobacterium avium [3], 16 µM (≈ 8.25 µg/mL); in [5], 4 µM (≈ 2.06 µg/mL); in the series on Mycobacterium kansasii [6] it was 8 µM (≈ 4.12 µg/mL); in the series with Mycobacterium avium [7] it was 16 µM (≈ 8.25 µg/mL). Also, the MIC against Mycobacterium kansasii [8] was 16 µM (≈ 8.25 µg/mL); in [9], 4 µM (≈ 2.06 µg/mL); with Mycobacterium kansasii [10], 8 µM (≈ 4.12 µg/mL); in the series on Mycobacterium kansasii [11], 8 µM (≈ 4.12 µg/mL). Further, the “log K” value in series [4] was 0.9421.

Turning to `O=C(N[C@@H](Cc1ccccc1)C(=O)Oc1ccc(Cl)cc1C(=O)Nc1cccc(Cl)c1)OCc1ccccc1`, the minimum inhibitory concentration (MIC) in the series on Mycobacterium kansasii [1] is 32 µM (≈ 18 µg/mL); in the series with Mycobacterium kansasii [2] it was 32 µM (≈ 18 µg/mL); with Mycobacterium avium [3], 32 µM (≈ 18 µg/mL); in series [5], 16 µM (≈ 9.01 µg/mL); against Mycobacterium kansasii [6], 32 µM (≈ 18 µg/mL); in the series on Mycobacterium avium [7] it was 62.5 µM (≈ 35.2 µg/mL). For the same compound, the MIC in the series with Mycobacterium kansasii [8] was determined as 32 µM (≈ 18 µg/mL); in series [9], 16 µM (≈ 9.01 µg/mL); with Mycobacterium kansasii [10], 32 µM (≈ 18 µg/mL); in the series on Mycobacterium kansasii [11], 32 µM (≈ 18 µg/mL). Also, in series [4], the “log K” value turned out to be 1.0465.

As to `C[C@@H](NC(=O)OCc1ccccc1)C(=O)Oc1ccc(Cl)cc1C(=O)Nc1ccc(Cl)cc1`, the minimum inhibitory concentration (MIC) against Mycobacterium kansasii [1] amounted to 16 µM (≈ 7.8 µg/mL); with Mycobacterium kansasii [2] it was 8 µM (≈ 3.9 µg/mL); in the series with Mycobacterium avium [3], 16 µM (≈ 7.8 µg/mL); in series [5], 4 µM (≈ 1.95 µg/mL); with Mycobacterium kansasii [6], 8 µM (≈ 3.9 µg/mL); against Mycobacterium avium [7], 16 µM (≈ 7.8 µg/mL). For the same compound, the MIC against Mycobacterium kansasii [8] stood at 16 µM (≈ 7.8 µg/mL); in [9], 4 µM (≈ 1.95 µg/mL); with Mycobacterium kansasii [10], 16 µM (≈ 7.8 µg/mL); against Mycobacterium kansasii [11], 8 µM (≈ 3.9 µg/mL). For the same compound, the “log K” value in [4] was 0.7294.

`C[C@H](NC(=O)OCc1ccccc1)C(=O)Oc1cc(Cl)ccc1C(=O)Nc1ccc(Cl)cc1`: the MIC turned out to be 16 µM (≈ 7.8 µg/mL) in the series on Mycobacterium kansasii [1]; 8 µM (≈ 3.9 µg/mL) with Mycobacterium kansasii [2]; 16 µM (≈ 7.8 µg/mL) against Mycobacterium avium [3]; 8 µM (≈ 3.9 µg/mL) in series [5]; 4 µM (≈ 1.95 µg/mL) with Mycobacterium kansasii [6]; 16 µM (≈ 7.8 µg/mL) against Mycobacterium avium [7]. For the same compound, the MIC against Mycobacterium kansasii [8] was 8 µM (≈ 3.9 µg/mL); in [9] it was 4 µM (≈ 1.95 µg/mL); against Mycobacterium kansasii [10], 8 µM (≈ 3.9 µg/mL); with Mycobacterium kansasii [11], 8 µM (≈ 3.9 µg/mL). Besides, in series [4], the “log K” value is on record as 0.6337.

Turning to `CC(C)[C@H](NC(=O)OCc1ccccc1)C(=O)Oc1ccc(Cl)cc1C(=O)Nc1ccc(Cl)cc1`, the MIC in the series with Mycobacterium kansasii [1] is 16 µM (≈ 8.25 µg/mL); in the series on Mycobacterium kansasii [2], 8 µM (≈ 4.12 µg/mL); with Mycobacterium avium [3] it was 16 µM (≈ 8.25 µg/mL); in series [5] it was 4 µM (≈ 2.06 µg/mL); in the series on Mycobacterium kansasii [6], 8 µM (≈ 4.12 µg/mL); against Mycobacterium avium [7], 16 µM (≈ 8.25 µg/mL). Further, the MIC was 16 µM (≈ 8.25 µg/mL) with Mycobacterium kansasii [8], 4 µM (≈ 2.06 µg/mL) in series [9], 16 µM (≈ 8.25 µg/mL) in the series with Mycobacterium kansasii [10] and 8 µM (≈ 4.12 µg/mL) against Mycobacterium kansasii [11]. For the same compound, the “log K” value in series [4] is 0.9417.

`C[C@@H](NC(=O)OCc1ccccc1)C(=O)Oc1ccc(Cl)cc1C(=O)Nc1cccc(Cl)c1`: the MIC against Mycobacterium kansasii [1] was 16 µM (≈ 7.8 µg/mL); with Mycobacterium kansasii [2], 8 µM (≈ 3.9 µg/mL); against Mycobacterium avium [3], 32 µM (≈ 15.6 µg/mL); in series [5] it was 8 µM (≈ 3.9 µg/mL); against Mycobacterium kansasii [6], 16 µM (≈ 7.8 µg/mL); in the series with Mycobacterium avium [7], 32 µM (≈ 15.6 µg/mL). Further, the MIC is 16 µM (≈ 7.8 µg/mL) against Mycobacterium kansasii [8], 8 µM (≈ 3.9 µg/mL) in series [9], 16 µM (≈ 7.8 µg/mL) against Mycobacterium kansasii [10] and 16 µM (≈ 7.8 µg/mL) in the series on Mycobacterium kansasii [11]. Also, the “log K” value in [4] came out at 0.699.

As to `O=C(CNC(=O)OCc1ccccc1)Oc1ccc(Cl)cc1C(=O)Nc1cccc(Cl)c1`, the MIC with Mycobacterium kansasii [1] amounted to 16 µM (≈ 7.57 µg/mL); in the series on Mycobacterium kansasii [2] it was 8 µM (≈ 3.79 µg/mL); in the series with Mycobacterium avium [3] it was 16 µM (≈ 7.57 µg/mL); in series [5], 8 µM (≈ 3.79 µg/mL); against Mycobacterium kansasii [6], 16 µM (≈ 7.57 µg/mL); in the series on Mycobacterium avium [7], 32 µM (≈ 15.1 µg/mL). Moreover, the minimum inhibitory concentration (MIC) in the series on Mycobacterium kansasii [8] is 16 µM (≈ 7.57 µg/mL); in series [9] it was 4 µM (≈ 1.89 µg/mL); against Mycobacterium kansasii [10] it was 16 µM (≈ 7.57 µg/mL); in the series with Mycobacterium kansasii [11], 16 µM (≈ 7.57 µg/mL). Also, the “log K” value in series [4] is recorded as 0.6119.

Consider `NNC(=O)c1ccncc1` [ISONIAZID], for which the MIC in the series on Mycobacterium kansasii [1] was 8 µM (≈ 1.1 µg/mL); against Mycobacterium kansasii [2] it was 4 µM (≈ 0.549 µg/mL); in the series on Mycobacterium avium [3], greater than 250 µM; in series [5], 0.5 µM (≈ 0.0686 µg/mL); with Mycobacterium kansasii [6] it was greater than 250 µM; in the series on Mycobacterium avium [7], greater than 250 µM. Further, the MIC against Mycobacterium kansasii [8] is greater than 250 µM; in series [9] it was 0.5 µM (≈ 0.0686 µg/mL); with Mycobacterium kansasii [10], greater than 250 µM; against Mycobacterium kansasii [11], 8 µM (≈ 1.1 µg/mL).
